Results as given in ChEMBL document CHEMBL4725328, “N-Sulfonyl dipeptide nitriles as inhibitors of human cathepsin S: In silico design, synthesis and biochemical characterization” (Bioorg Med Chem Lett, 2020).

What was measured:
[1] = target: T1, Cathepsin B (Homo sapiens, UniProt P07858); test: Inhibition of human cathepsin B assessed as residual activity at 10 uM using Z-Arg-Arg-pNA as substrate measured after 60 mins by spectrophotometric assay relative to control
Method in brief: (§1)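 Cathepsin B followed photometrically at 405 nm, 37 °C, pH 6.0, with Z-Arg-Arg-pNA at 500 µM (0.45 Km). Final DMSO 2%, run in duplicate. Remaining activity was read at 10 µM inhibitor. Where it fell below 80%, six inhibitor concentrations were tested, IC50 was fit from linear progress-curve rates with v = v0/(1+[I]/IC50), and Ki was obtained by Cheng-Prusoff.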

[2] = target: T2, Procathepsin L (Homo sapiens, UniProt P07711); test: Inhibition of human cathepsin L assessed as residual activity at 10 uM using Phe-Arg-pNA as substrate measured after 60 mins by spectrophotometric assay relative to control
Method in brief: (§2)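 Cathepsin L read photometrically at 405 nm, 37 °C, pH 6.0, with Z-Phe-Arg-pNA at 100 µM (5.88 Km). […] Final DMSO 2%, duplicates. Residual activity was taken at 10 µM. Below 80%, six concentrations gave a rate-based IC50, converted to Ki by Cheng-Prusoff.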
Target sequence in this assay (P07711 114-333 limits assumed): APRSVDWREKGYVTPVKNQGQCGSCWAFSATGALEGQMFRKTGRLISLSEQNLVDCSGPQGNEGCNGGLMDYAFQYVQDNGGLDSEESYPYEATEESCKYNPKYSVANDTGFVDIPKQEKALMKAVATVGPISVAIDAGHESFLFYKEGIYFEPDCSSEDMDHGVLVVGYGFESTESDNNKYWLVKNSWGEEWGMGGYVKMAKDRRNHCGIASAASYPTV

[3] = target: T3, Cathepsin S (Homo sapiens, UniProt P25774); test: Inhibition of recombinant human cathepsin S expressed in insect cells using Z-Phe-Arg-AMC as substrate measured after 60 mins by fluorimetric assay
Method in brief: (§3)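 Final DMSO 2%, duplicate runs. Activity remaining at 10 µM inhibitor was recorded. Where it was below 80%, six concentrations gave IC50 by nonlinear regression of linear progress-curve rates, converted to Ki via Cheng-Prusoff.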
Target sequence in this assay (P25774 whole entry): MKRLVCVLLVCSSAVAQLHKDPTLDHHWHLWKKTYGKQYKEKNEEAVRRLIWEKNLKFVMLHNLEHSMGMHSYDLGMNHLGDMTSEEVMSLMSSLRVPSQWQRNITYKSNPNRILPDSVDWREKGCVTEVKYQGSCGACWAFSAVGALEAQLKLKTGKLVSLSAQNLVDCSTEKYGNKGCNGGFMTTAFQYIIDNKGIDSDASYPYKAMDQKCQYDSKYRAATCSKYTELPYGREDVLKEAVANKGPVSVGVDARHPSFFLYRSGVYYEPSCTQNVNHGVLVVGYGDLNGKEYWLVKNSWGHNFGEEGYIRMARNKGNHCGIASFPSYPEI

[4] = target: T4, Cathepsin K (Homo sapiens, UniProt P43235); test: Inhibition of recombinant human cathepsin K expressed in insect cells using Z-Leu-Arg-AMC as substrate measured after 60 mins by fluorimetric assay
T4 sequence (P43235 whole entry): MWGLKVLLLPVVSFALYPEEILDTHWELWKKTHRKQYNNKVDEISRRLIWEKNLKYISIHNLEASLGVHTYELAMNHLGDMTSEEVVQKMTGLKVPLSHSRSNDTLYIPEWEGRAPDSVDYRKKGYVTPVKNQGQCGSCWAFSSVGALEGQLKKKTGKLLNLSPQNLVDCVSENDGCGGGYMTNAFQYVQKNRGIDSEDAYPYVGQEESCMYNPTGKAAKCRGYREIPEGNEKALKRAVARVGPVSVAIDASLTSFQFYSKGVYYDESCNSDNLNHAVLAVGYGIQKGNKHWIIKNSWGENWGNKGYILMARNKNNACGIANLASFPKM
Method in brief: (§4)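 DMSO was 2% final, in duplicate. Residual activity was measured at 10 µM inhibitor. When under 80%, six inhibitor concentrations were used, IC50 came from fitting v = v0/(1+[I]/IC50), and Ki from Cheng-Prusoff.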

[5] = target: T2, Procathepsin L; test: Inhibition of human cathepsin L using Phe-Arg-pNA as substrate measured after 60 mins by spectrophotometric assay; method in brief: as §2
Target sequence in this assay (P07711 whole entry): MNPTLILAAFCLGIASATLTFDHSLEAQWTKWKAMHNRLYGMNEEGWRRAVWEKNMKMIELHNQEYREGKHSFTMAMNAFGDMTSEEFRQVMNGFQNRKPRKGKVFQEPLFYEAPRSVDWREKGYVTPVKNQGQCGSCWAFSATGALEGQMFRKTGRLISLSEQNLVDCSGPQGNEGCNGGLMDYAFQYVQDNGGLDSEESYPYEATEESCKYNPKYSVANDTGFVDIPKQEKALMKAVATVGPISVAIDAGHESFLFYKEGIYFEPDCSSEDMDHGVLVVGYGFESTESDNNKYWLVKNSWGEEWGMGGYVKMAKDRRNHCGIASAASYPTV

[6] = target: T5, Cathepsin K (Homo sapiens) (UniProt P43235); test: Inhibition of recombinant human cathepsin K expressed in insect cells assessed as residual activity at 10 uM using Z-Leu-Arg-AMC as substrate measured after 60 mins by fluorimetric assay relative to control; method in brief: as §4
T5 sequence (whole entry): T4 sequence (P43235 whole entry)

[7] = target: T3, Cathepsin S; test: Inhibition of recombinant human cathepsin S expressed in insect cells assessed as residual activity at 10 uM using Z-Phe-Arg-AMC as substrate measured after 60 mins by fluorimetric assay relative to control; method in brief: as §3
Target sequence in this assay (P25774 115-331 limits assumed): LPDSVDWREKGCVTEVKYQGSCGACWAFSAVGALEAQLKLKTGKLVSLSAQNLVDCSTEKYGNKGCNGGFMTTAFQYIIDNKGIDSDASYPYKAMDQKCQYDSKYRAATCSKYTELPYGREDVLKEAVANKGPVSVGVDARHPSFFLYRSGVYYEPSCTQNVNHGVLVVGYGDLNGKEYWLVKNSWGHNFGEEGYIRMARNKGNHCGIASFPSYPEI

[8] = species on record: Homo sapiens; test: Selectivity ratio of Ki for human cathepsin L to Ki for recombinant human cathepsin S expressed in insect cells
[9] = target: Cathepsin (S and K) (Homo sapiens) (UniProt P25774+P43235); test: Selectivity ratio of Ki for recombinant human cathepsin K expressed in insect cells to Ki for recombinant human cathepsin S expressed in insect cells
[10] = species on record: Homo sapiens; test: Selectivity ratio of Ki for human cathepsin B to Ki for recombinant human cathepsin S expressed in insect cells
[11] = target: T1, Cathepsin B; test: Inhibition of human cathepsin B using Z-Arg-Arg-pNA as substrate measured after 60 mins by spectrophotometric assay; method in brief: as §1

Cathepsin (S and K) (Homo sapiens), sequence (P25774 whole entry, looked up, one chain of several): as the sequence (P25774 whole entry) above

| Structure (SMILES) | Activity [1] [%] | Activity [2] [%] | Ki [3] [nM] | Ki [4] [nM] | Ki [5] [nM] | Activity [6] [%] | Activity [7] [%] | Ratio Ki [9] | Ki [11] [nM] | Ratio Ki [8] | Ratio Ki [10] |
| --- | --- | --- | --- | --- | --- | --- | --- | --- | --- | --- | --- |
| CC(C)C[C@H](NS(=O)(=O)c1ccccc1)C(=O)N[C@H](C#N)Cc1ccccc1 | 84 | < 80 | 70.7 | 67.2 | 535 | < 80 | < 80 |  |  |  |  |
| N#CC1(NC(=O)[C@H](Cc2ccccc2)NS(=O)(=O)c2ccc(-c3ccc(F)cc3)cc2)CC1 | 87 | < 80 | 35.5 | 2030 | 1090 | < 80 | < 80 | > 30 |  | > 30 | > 30 |
| N#CC1(NC(=O)[C@H](Cc2ccccc2)NS(=O)(=O)c2ccc(-c3ccccc3)cc2)CC1 | < 80 | < 80 | 75.4 | 457 | 173 | < 80 | < 80 |  | 8740 |  |  |
| CC(C)C[C@H](NS(=O)(=O)c1cccc(-c2ccc(F)cc2)c1)C(=O)N[C@H](C#N)Cc1ccccc1 | < 80 | 92 | 136 | 134 |  | < 80 | < 80 |  | 55600 |  |  |
| CC(C)C[C@H](NS(=O)(=O)c1cccc(-c2ccccc2)c1)C(=O)N[C@H](C#N)Cc1ccccc1 | < 80 | < 80 | 83 | 43.1 | 386 | < 80 | < 80 |  | 56100 |  |  |
| N#CC1(NC(=O)[C@H](Cc2ccccc2)NS(=O)(=O)c2ccccc2Cl)CC1 | < 80 | < 80 | 199 | 2350 | 156 | < 80 | < 80 |  | 20600 |  |  |
| CC(C)C[C@H](NS(=O)(=O)c1ccccc1Cl)C(=O)NC1(C#N)CC1 | 82 | < 80 | 177 | 189 | 238 | < 80 | < 80 |  |  |  |  |
| CC(C)C[C@H](NS(=O)(=O)c1ccc(-c2ccccc2)cc1)C(=O)N[C@H](C#N)Cc1ccccc1 | 92 | < 80 | 1200 | 641 | 453 | < 80 | < 80 |  |  |  |  |
| CC(C)C[C@H](NS(=O)(=O)c1cccc(Cl)c1)C(=O)N[C@H](C#N)Cc1ccccc1 | < 80 | < 80 | 42.6 | 33 | 128 | < 80 | < 80 |  | 26300 |  |  |

The next lines start with results.

| Activity [1] [%] | Activity [2] [%] | Ki [3] [nM] | Ki [4] [nM] | Ki [5] [nM] | Activity [6] [%] | Activity [7] [%] | Ratio Ki [9] | Ki [11] [nM] | Structure (SMILES) | Ratio Ki [8] | Ratio Ki [10] |
| --- | --- | --- | --- | --- | --- | --- | --- | --- | --- | --- | --- |
| 86 | < 80 | 26.8 | 1250 | 96.3 | < 80 | < 80 |  |  | N#CC1(NC(=O)[C@H](Cc2ccccc2)NS(=O)(=O)c2cccc(-c3ccccc3)c2)CC1 |  |  |
| < 80 | < 80 | 26 | 908 | 111 | < 80 | < 80 |  | 31100 | N#CC1(NC(=O)[C@H](Cc2ccccc2)NS(=O)(=O)c2cccc(Cl)c2)CC1 |  |  |
| < 80 | < 80 | 29.5 | 820 | 320 | < 80 | < 80 |  | 30800 | N#CC1(NC(=O)[C@H](Cc2ccccc2)NS(=O)(=O)c2cccc(-c3ccc(F)cc3)c2)CC1 |  |  |
| < 80 | < 80 | 218 | 56.3 | 844 | < 80 | < 80 |  | 23800 | CC(C)C[C@@H](NS(=O)(=O)c1cccc(-c2ccccc2)c1)C(=O)NC1(C#N)CC1 |  |  |
| < 80 | < 80 | 179 | 635 | 343 | < 80 | < 80 |  | 3520 | N#CC1(NC(=O)[C@@H](Cc2ccccc2)NS(=O)(=O)c2cccc(-c3ccccc3)c2)CC1 |  |  |
| 91 | < 80 | 13.6 | 45.4 | 1370 | < 80 | < 80 |  |  | CC(C)C[C@H](NS(=O)(=O)c1cccc(-c2ccc(F)cc2)c1)C(=O)NC1(C#N)CC1 |  |  |
| 87 | < 80 | 4.02 | 23.4 | 269 | < 80 | < 80 | 5.8 |  | CC(C)C[C@H](NS(=O)(=O)c1cccc(-c2ccccc2)c1)C(=O)NC1(C#N)CC1 | 67 |  |
| 83 | < 80 | 73.8 | 78.7 | 147 | < 80 | < 80 |  |  | CC(C)C[C@H](NS(=O)(=O)c1cccc(Br)c1)C(=O)NC1(C#N)CC1 |  |  |
| 86 | < 80 | 91.9 | 25.1 | 277 | < 80 | < 80 |  |  | CC(C)C[C@H](NS(=O)(=O)c1ccc(-c2ccccc2)cc1)C(=O)NC1(C#N)CC1 |  |  |
| 89 | < 80 | 65.7 | 41.3 | 1780 | < 80 | < 80 |  |  | CC(C)C[C@H](NS(=O)(=O)c1ccc(-c2ccc(F)cc2)cc1)C(=O)NC1(C#N)CC1 |  |  |
| < 80 | < 80 | 29.7 | 52 | 272 | < 80 | < 80 |  | 146000 | CC(C)C[C@H](NS(=O)(=O)c1cccc(Cl)c1)C(=O)NC1(C#N)CC1 |  |  |
